In article PMC10281356 (Drug Delivery, 2023):

Legend:
EGFP and luciferase mRNA = assay: Gel retardation assay, vector-mRNA binding; conditions: agarose gel electrophoresis
Procedure, shortened: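 Test compounds (peptide vectors, with or without PEG) mixed with EGFP or luciferase mRNA at 0.5:1 to 15:1 (w/w) to form self-assemblies. Run on agarose gel in 1× TAE at 140 V for 40 min. Stained with GelRed and imaged under UV. Unbound mRNA served as control. Complete binding was taken as loss of the free mRNA band.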

A549 cells = assay: MTT cytotoxicity assay on A549 cells; type: cell-based, human; conditions: peptide alone at 50 and 25 μg/mL, 24 h, n = 3
Procedure, shortened: (§1)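 Peptide vectors, PEGylated or not, were added alone at a series of concentrations to A549 or HepG2 cells, followed by MTT read-out. Viability (%) was calculated from absorbance of treated cells relative to untreated cells. Data given as mean ± SEM (n = 3) and compared by one-way ANOVA with Tukey's post-hoc test.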

HepG2 cells = assay: MTT cytotoxicity assay on HepG2 cells; type: cell-based, human; conditions: peptide alone at 50 and 25 μg/mL, 24 h, n = 3
Procedure, shortened: as §1

- mRNA affinity compared with non-PEGylated LA peptide (EGFP and luciferase mRNA): comparable
Substance: (PEG24)-KKALLAHALHLLA LLALHLAHALKKA-NH2 [PEG24LA, PEG24-LAH4-L1]
- cytotoxicity of peptide compared with non-PEGylated LA peptide (A549 cells): significantly lower
- cytotoxicity of peptide compared with non-PEGylated LA peptide (HepG2 cells): significantly lower
